The source made the active and inactive calls. The calls are words filed in the database; no cut-off is given here.
How the values were obtained:
NCI-H460 = assay: Antiproliferative activity against human NCI-H460 cells assessed as reduction in cell growth upto 10 uM measured after 6 days by propidium iodide staining based analysis; assay type: functional; conditions: time 6.0 day
How it was run: (§1)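 ATCC-sourced lines grown without antibiotics; 1,000 cells/well in 1% FBS medium, refed ±drug on days 1 and 4 over a 6-day course. On day 7, propidium iodide (10 μg/mL in D-PBS) read after 30 min for nonviable cells, plate frozen at -80°C 2 h, thawed and reread; proliferative index = postfreeze minus prefreeze signal.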

T47D = assay: Antiproliferative activity against human T47D cells assessed as reduction in cell growth upto 10 uM measured after 6 days by propidium iodide staining based analysis; assay type: functional; conditions: time 6.0 day; how it was run: as §1
HCT-116 [1] = assay: Induction of apoptosis in human HCT-116 cells assessed as increase in apoptotic cells incubated for 72 hrs by TUNEL staining based analysis (reference value: 2%); assay type: functional; conditions: dose 4 µmol/L, at 4 µM
[2] = target: Protein kinase C zeta type (Homo sapiens) (UniProt Q05513); assay: Inhibition of PKCzeta (unknown origin) at 1 micromol/L relative to control; conditions: dose 1.0 µmol/L
How it was run: (§2)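 Commercial kinase profiler panel run to the provider's protocol, with the compound tested at 1 µmol/L. Activity is expressed as percent of kinase activity without compound.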

HCT-116 [3] = assay: Antitumor activity against human HCT-116 cells xenografted in athymic nude mouse assessed as reduction in GSK3beta phosphorylation at serine 9 residue at 75 mg/kg, po administered twice daily measured after 2 hrs by ELISA method relative to control; assay type: functional; parameters: scale not given: the % may be the effect or the level left
How it was run: (§3)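 HCT116-bearing nude mice, 75 mg/kg by gavage; tumors and PBMCs harvested 0.5, 2, 4, 8 h post-dose, n = 5 per time point. PBMCs from five mice pooled via CPT tube. Lysates assayed by pGSK3β Ser9 immunometric ELISA (tumor 400–600 μg, PBMC 50–100 μg protein/well); percent of vehicle control, Dunnett/ANOVA.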

[4] = Plasma concentration in athymic nude mouse xenografted with human HCT-116 cells at 75 mg/kg, po administered twice daily measured after 30 mins by LC-MS analysis; assay type: ADME, organism-based
How it was run: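 Female athymic nude mice, 6–8 weeks old, received 5 million HCT116 cells s.c. in the flank in 1:1 serum-free medium and matrigel (n = 9 per group). Dosing began at a group mean tumor volume of 100 mm³: 75 mg/kg twice daily by gavage, suspended in 10% acacia in water. Plasma was taken on days 1 and 21 at 0.5–12 h post-dose and measured by LC-MS/MS.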

HCT-116 [5] = assay: Antitumor activity against human HCT-116 cells xenografted in athymic nude mouse assessed as reduction in GSK3beta phosphorylation at serine 9 residue at 75 mg/kg, po administered twice daily measured after 30 mins by ELISA method relative to control; assay type: functional; parameters: scale not given: the % may be the effect or the level left; conditions: 0.5 h; how it was run: as §3
[6] = target: Platelet-derived growth factor receptor alpha (Homo sapiens) (UniProt P16234); assay: Inhibition of PDGFRalpha (unknown origin) at 1 micromol/L relative to control; conditions: dose 1.0 µmol/L; how it was run: as §2
HCT-116 [7] = assay: Inhibition of ERK in human HCT-116 cells at 1 micromol/L measured upto 4 hrs by Western blotting analysis; assay type: cell-based; conditions: dose 1.0 µmol/L
How it was run: (§4)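 Cultured tumor cells treated with 1 μmol/L drug; lysates in cell extraction buffer with protease inhibitors, western blotted with phospho-specific antibodies (pGSK3β Ser9, pAKT Thr308, phospho-ERK) alongside total GSK3β/AKT.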

[8] = target: Serine/threonine-protein kinase AKT (Homo sapiens) (UniProt P31751+Q9Y243+P31749); assay: Inhibition of AKT phosphorylation at Thr308 residue in human HCT-116 cells at 1 micromol/L upto 4 hrs by Western blotting analysis; assay type: cell-based; conditions: dose 1.0 µmol/L; how it was run: as §4
ACHN = assay: Antiproliferative activity against human ACHN cells assessed as reduction in cell growth upto 10 uM measured after 6 days by propidium iodide staining based analysis; assay type: functional; conditions: time 6.0 day; how it was run: as §1
HCT-116 [9] = assay: Antitumor activity against human HCT-116 cells xenografted in athymic nude mouse assessed as reduction in tumor growth at 75 mg/kg, po administered twice daily measured after 21 days; assay type: functional, organism-based; conditions: time 21.0 day
How it was run: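 Female athymic nude mice, 6–8 weeks, 5 million cells s.c. flank in 1:1 serum-free medium/matrigel; at group mean 100 mm³, 75 mg/kg by gavage twice daily in 10% acacia for 21 days, n = 9/group, vehicle controls; caliper volume A²×B×0.536; two-way repeated measures analysis.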

NCI-H322M = assay: Antiproliferative activity against human NCI-H322M cells assessed as reduction in cell growth upto 10 uM measured after 6 days by propidium iodide staining based analysis; assay type: functional; conditions: time 6.0 day; how it was run: as §1
HCT-116 [10] = assay: Induction of apoptosis in human HCT-116 cells assessed as increase in apoptotic cells in sub-G0-G1 fraction at 0.3 to 4 micromol/L incubated for 72 hrs by TUNEL staining based analysis; assay type: functional, cell-based; conditions: dose 0.3-4 µmol/L
[11] = target: Dual specificity mitogen-activated protein kinase kinase 6 (Homo sapiens) (UniProt P52564); assay: Inhibition of MKK6 (unknown origin) at 1 micromol/L relative to control; conditions: dose 1.0 µmol/L; how it was run: as §2
DU-145 = assay: Antiproliferative activity against human DU-145 cells assessed as reduction in cell growth upto 10 uM measured after 6 days by propidium iodide staining based analysis; assay type: functional; conditions: time 6.0 day; how it was run: as §1
[12] = Drug concentration in athymic nude mouse plasma xenografted with human HCT-116 cells at 75 mg/kg, po administered twice daily measured after 8 to 12 hrs by LC-MS analysis; assay type: ADME, organism-based; conditions: in vivo, time 8-12 hrs
How it was run: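 HCT116-bearing nude mice given 75 mg/kg twice daily by gavage; plasma collected on day 1 and day 21 at 0.5, 1, 2, 4, 8 and 12 h after dose; drug quantified by LC-MS/MS.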

[13] = target: Protein kinase C gamma type (Homo sapiens, UniProt P05129); assay: Inhibition of recombinant human PKCgamma using myelin basic protein as substrate incubated for 60 mins in presence of […] and ATP by microbeta scintillation counter analysis
How it was run: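 Radiometric filter-plate assay with recombinant human PKCγ (128 pmol/L) phosphorylating myelin basic protein (0.25 mg/mL). Buffer: 90 mmol/L HEPES pH 7.5, 5 mmol/L MgCl2, 100 µmol/L CaCl2, phosphatidylserine, diacylglycerol, 0.001% Triton X-100, 4% DMSO, 30 µmol/L ATP plus 32P-ATP. Enzyme added to start; ran 60 min at room temperature; H3PO4 quench; phosphocellulose capture. IC50 from a three-variable logistic fit to a 10-point series, 1–2,000 nmol/L.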

HCT-116 [14] = assay: Induction of apoptosis in human HCT-116 cells assessed as increase in oligonucleosomal fragmentation at 1 to 4 micromol/L incubated for 48 hrs by ELISA method; assay type: functional, cell-based; conditions: dose 1-4 µmol/L
How it was run: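 Oligonucleosomal fragmentation by Cell Death Detection ELISA-plus; 5,000 cells/well in 1% FBS medium, treated 48 h (range studied 0.1–10 μmol/L); absorbance normalized to control-treated cells to give nucleosomal enrichment factor.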

OVCAR-5 = assay: Antiproliferative activity against human OVCAR-5 cells assessed as reduction in cell growth upto 10 uM measured after 6 days by propidium iodide staining based analysis; assay type: functional; conditions: time 6.0 day; how it was run: as §1
BT-549 = assay: Antiproliferative activity against human BT-549 cells assessed as reduction in cell growth upto 10 uM measured after 6 days by propidium iodide staining based analysis; assay type: functional; conditions: time 6.0 day; how it was run: as §1
HCT-116 [15] = assay: Antitumor activity against human HCT-116 cells xenografted in athymic nude mouse assessed as reduction in GSK3beta phosphorylation at serine 9 residue at 75 mg/kg, po administered twice daily measured after 12 hrs by Western blotting analysis; assay type: functional, organism-based

Sequence of Serine/threonine-protein kinase AKT (Homo sapiens) (P31749 whole entry, looked up): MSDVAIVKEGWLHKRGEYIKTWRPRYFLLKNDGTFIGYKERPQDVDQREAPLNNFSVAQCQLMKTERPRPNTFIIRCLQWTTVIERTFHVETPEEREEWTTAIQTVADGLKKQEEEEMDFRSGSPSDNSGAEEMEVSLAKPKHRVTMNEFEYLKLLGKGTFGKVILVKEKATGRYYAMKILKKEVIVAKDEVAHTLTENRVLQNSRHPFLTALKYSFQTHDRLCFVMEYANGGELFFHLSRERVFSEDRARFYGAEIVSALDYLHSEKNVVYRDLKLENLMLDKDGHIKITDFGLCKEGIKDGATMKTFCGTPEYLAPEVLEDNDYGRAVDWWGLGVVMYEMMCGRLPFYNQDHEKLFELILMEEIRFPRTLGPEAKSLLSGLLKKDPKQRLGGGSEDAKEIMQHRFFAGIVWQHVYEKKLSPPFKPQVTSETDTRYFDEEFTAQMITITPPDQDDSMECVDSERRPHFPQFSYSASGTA
Sequence of Serine/threonine-protein kinase AKT (Homo sapiens) (P31751 whole entry, looked up): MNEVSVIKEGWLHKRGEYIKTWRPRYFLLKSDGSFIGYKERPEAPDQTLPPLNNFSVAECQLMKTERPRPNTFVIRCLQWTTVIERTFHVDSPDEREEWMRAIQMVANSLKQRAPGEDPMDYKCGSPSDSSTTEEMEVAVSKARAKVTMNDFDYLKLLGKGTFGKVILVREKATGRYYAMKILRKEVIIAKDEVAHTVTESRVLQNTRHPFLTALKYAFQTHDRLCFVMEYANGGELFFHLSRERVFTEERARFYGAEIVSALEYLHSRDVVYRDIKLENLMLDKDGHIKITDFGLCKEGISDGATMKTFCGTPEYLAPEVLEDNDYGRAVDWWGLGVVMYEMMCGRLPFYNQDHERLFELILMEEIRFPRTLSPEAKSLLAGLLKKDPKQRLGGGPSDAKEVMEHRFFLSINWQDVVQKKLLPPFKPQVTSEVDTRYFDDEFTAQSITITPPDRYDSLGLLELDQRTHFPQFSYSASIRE
Sequence of Serine/threonine-protein kinase AKT (Homo sapiens) (Q9Y243 whole entry, looked up): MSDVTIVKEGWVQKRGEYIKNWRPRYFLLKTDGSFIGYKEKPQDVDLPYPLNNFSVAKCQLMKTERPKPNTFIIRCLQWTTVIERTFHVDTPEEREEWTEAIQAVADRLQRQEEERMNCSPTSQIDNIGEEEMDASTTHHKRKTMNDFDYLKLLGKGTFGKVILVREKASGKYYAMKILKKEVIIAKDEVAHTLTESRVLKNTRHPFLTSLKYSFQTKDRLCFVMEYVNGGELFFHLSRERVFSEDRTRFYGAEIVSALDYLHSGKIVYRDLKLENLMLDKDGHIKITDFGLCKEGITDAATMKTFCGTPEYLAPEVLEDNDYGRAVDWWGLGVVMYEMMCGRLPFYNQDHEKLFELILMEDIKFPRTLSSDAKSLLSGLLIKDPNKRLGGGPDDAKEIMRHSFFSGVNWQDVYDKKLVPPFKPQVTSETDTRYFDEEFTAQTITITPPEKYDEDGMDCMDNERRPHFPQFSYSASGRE
Sequence of Dual specificity mitogen-activated protein kinase kinase 6 (Homo sapiens) (P52564 whole entry): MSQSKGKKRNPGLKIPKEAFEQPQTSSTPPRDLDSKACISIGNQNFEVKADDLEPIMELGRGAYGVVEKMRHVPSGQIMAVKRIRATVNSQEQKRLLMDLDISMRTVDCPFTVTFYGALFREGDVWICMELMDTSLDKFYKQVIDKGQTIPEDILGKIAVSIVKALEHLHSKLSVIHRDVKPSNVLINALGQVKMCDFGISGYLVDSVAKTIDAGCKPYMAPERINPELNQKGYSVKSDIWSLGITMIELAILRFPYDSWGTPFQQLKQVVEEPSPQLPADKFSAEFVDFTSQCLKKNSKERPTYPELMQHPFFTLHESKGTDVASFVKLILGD
Sequence of Platelet-derived growth factor receptor alpha (Homo sapiens) (P16234 whole entry): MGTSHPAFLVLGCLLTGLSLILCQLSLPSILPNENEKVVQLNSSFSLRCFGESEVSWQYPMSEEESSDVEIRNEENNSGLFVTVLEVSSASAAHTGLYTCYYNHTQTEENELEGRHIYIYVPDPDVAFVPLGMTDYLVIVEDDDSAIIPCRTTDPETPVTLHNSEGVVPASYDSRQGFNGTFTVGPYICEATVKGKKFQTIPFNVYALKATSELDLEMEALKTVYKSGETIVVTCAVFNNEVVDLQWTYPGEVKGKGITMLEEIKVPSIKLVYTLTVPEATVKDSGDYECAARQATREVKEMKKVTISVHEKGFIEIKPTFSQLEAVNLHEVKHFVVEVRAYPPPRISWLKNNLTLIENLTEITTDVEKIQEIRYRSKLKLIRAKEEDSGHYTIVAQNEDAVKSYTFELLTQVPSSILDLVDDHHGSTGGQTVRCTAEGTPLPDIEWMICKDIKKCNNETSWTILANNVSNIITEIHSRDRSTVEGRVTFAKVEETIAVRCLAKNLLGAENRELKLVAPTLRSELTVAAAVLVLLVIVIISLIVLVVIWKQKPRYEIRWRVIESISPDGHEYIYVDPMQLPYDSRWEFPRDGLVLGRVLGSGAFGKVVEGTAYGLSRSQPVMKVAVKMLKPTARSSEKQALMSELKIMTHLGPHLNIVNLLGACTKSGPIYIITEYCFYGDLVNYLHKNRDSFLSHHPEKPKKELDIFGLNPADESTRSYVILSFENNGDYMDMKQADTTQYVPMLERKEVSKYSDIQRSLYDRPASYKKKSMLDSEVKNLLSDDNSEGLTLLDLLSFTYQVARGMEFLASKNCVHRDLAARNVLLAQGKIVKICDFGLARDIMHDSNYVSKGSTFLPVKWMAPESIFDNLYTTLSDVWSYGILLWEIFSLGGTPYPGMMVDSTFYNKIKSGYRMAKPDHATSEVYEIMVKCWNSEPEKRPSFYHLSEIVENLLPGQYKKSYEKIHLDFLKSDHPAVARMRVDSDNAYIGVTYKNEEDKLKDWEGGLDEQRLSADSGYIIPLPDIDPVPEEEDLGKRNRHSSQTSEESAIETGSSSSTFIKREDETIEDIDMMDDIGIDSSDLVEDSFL
Sequence of Protein kinase C zeta type (Homo sapiens) (Q05513 whole entry): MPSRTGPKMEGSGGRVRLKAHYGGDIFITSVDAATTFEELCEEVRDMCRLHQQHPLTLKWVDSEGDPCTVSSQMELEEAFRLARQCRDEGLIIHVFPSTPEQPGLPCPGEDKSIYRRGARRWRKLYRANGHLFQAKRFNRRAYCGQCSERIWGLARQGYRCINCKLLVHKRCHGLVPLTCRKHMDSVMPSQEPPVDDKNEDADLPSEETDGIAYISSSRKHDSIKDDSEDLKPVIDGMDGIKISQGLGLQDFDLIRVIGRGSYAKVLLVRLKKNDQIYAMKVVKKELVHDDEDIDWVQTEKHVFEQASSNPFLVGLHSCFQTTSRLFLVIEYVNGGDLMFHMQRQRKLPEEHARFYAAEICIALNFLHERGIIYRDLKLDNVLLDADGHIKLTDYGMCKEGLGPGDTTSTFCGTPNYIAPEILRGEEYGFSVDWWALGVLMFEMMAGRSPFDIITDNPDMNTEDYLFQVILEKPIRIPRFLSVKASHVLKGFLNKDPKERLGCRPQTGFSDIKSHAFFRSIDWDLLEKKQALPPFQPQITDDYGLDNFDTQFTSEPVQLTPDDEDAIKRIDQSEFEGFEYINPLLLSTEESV

Cl.Cn1cc(C2=C(c3cn(C4CCN(Cc5ccccn5)CC4)c4ccccc34)C(=O)NC2=O)c2ccccc21 [ENZASTAURIN HYDROCHLORIDE]
Activity (NCI-H460): inactive
Activity (T47D): inactive
Activity (HCT-116 [1]): >50%
% control activity [2]: 47%
Activity (HCT-116 [3]): 80%
concentration at 0.5 h [4]: ~2000 nM
Activity (HCT-116 [5]): 50%
% control activity [6]: 86%
inhibition (HCT-116 [7]): inactive
inhibition [8]: Active
Activity (ACHN): inactive
Activity (HCT-116 [9]): Active
Activity (NCI-H322M): inactive
Activity (HCT-116 [10]): Active
% control activity [11]: 99%
Activity (DU-145): inactive
Drug uptake [12]: Not Active
IC50 [13]: 83 nM
Activity (HCT-116 [14]): Active
Activity (OVCAR-5): inactive
Activity (BT-549): inactive
Activity (HCT-116 [15]): inactive

— ChEMBL document CHEMBL5715938, “The protein kinase Cbeta-selective inhibitor, Enzastaurin (LY317615.HCl), suppresses signaling through the AKT pathway, induces apoptosis, and suppresses growth of human colon cancer and glioblastoma xenografts” (Cancer Res, 2005)
